Results filed as inconclusive are left out.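 The calls were made as follows, unless noted: active = growth inhibition above 25% in both replicates, a cutoff set 3 SD above the mean; inconclusive = above 25% in only one replicate; inactive = the rest.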
What was measured:
[1] = S. cerevisiae growth inhibition in permissive medium (OD615), pilot counter-assay for S. cerevisiae lifespan shortening project, permissive growth control (AID 705); details: OD615, 24 h, at 10 µM, stronger effect = higher value
Outline: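 System: S. cerevisiae with engineered DeaD lifespan system / Measured by: absorbance (optical density) at 615 nm / Read-out: reduction in yeast growth (OD615) / Times: 4 h cell pre-growth, 24 h exposure at 30 °C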

[2] = S. cerevisiae growth inhibition in restrictive medium, OD615, pilot screen, restrictive growth control, yeast lifespan reduction project (AID 706;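 active = growth inhibition above a set limit, 3 SD over mean compound inhibition, in both replicates, cut at about 43% in these data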;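 also: modified DeaD lifespan yeast strain shifted to restrictive glucose medium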); details: OD615, 48 h, at 10 µM, stronger effect = higher value
Outline: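 System: Engineered S. cerevisiae DeaD strain | Buffer or medium: Glucose-based CSMM-D restrictive medium | Schedule: 4 h pre-incubation, 48 h exposure at 30 °C | Technique: Optical density at 615 nm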

[3] = doxorubicin toxicity protection in MRP-1 cells – H69AR cells, CellTiter-Glo, duplicate, MRP-1 activator project, pilot screen (AID 807;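 active = viability increase at or above a cutoff of the median across tested compounds plus 3 SD, cut at about 8.5% in these data, passing the limit was not always enough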;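 also: compound pretreatment 18-22 h then 72 h combined with doxorubicin; 0% = doxorubicin alone and 100% = vehicle without doxorubicin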); details: H69AR viability with doxorubicin, CellTiter-Glo luminescence; at 10 µM; stronger effect = higher value
[4] = viability of HCT116 without oncogenic beta-catenin – human colon tumor cells, pilot screen (AID 823;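 active = cell viability at or below a set limit in both duplicate runs, the limit being the all-compound median minus 4 SD, cut at about 23% in these data, passing the limit was not always enough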;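 also: 0% = wells killed by 20 µM Hyamine and 100% = untreated DMSO cell wells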); details: HCT116 beta-catenin knockout viability, CellTiter-Glo, 60 h; at 10 µM; stronger effect = lower value
[5] = RAM pathway blockade in budding yeast – dse1pr::URA3 reporter, 5-FOA selection, pilot screen (AID 869;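 active = inhibition over a set limit, the all-compound mean plus 3 SD, in both replicate runs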;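 also: 0% = DMSO wells with no growth and 100% = 10 µM 1-NA-PP1 with full growth; RAM network block rescues cells from 5-FOA so hits raise OD615 growth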); details: S. cerevisiae dse1pr::URA3 5-FOA growth, OD615, 2 d; at 10 µM; stronger effect = higher value; strain carries analog-sensitive mutant Cbk1 kinase
[6] = RAM signaling pathway blockade in yeast – S. cerevisiae, Pdr1DBD-CYC8 efflux-inhibited sensitized strain, primary screen (AID 1298;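 active = RAM network inhibition above 8.4% in each of two replicates, 3 SD over the compound average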;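 also: 0% = DMSO untreated cells without growth and 100% = 10 µM 1-NA-PP1 full growth; higher means more yeast growth rescued from 5-FOA killing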); details: S. cerevisiae cbk1-as DSE1-URA3 strain, 5-FOA growth OD615, 2 d; at 50 µM; stronger effect = higher value

CC(=O)NCCN=Cc1sc2ccccc2c1O
inactive: growth inhibition [1] -8.43% | growth inhibition [2] -2.56% | viability increase [3] -2.42% | viability [4] 92.6% | inhibition [5] -0.315% | RAM network inhibition [6] -0.37%

CCC1(C)Cc2c(sc3c2c2ncnn2c2nnc(SCC(=O)NCc4ccco4)n32)CO1 (stereo not given)
inactive: growth inhibition [1] -19.2% | growth inhibition [2] -5.88% | viability increase [3] -7.33% | viability [4] 58.1% | inhibition [5] 0.815% | RAM network inhibition [6] 1.87%

Cc1cc(C)n(-c2cc(=O)n(C)c(=O)n2C)n1
inactive: growth inhibition [1] 1.39% | growth inhibition [2] -9.85% | viability increase [3] -2.96% | viability [4] 92.3% | inhibition [5] 0.755% | RAM network inhibition [6] 4.35%

CCn1cc(C(=O)NC2CCCCCC2)c2cc(OC)c(OC)cc2c1=O
inactive: growth inhibition [1] -29.2% | growth inhibition [2] 1.87% | viability increase [3] -3.91% | viability [4] 76.3% | inhibition [5] 2.02% | RAM network inhibition [6] 4.11%

O=C(OCC(=O)N1CCN(C(=O)c2ccco2)CC1)C1=COCCO1
inactive: growth inhibition [1] -9.26% | growth inhibition [2] -5.99% | viability increase [3] -3.83% | viability [4] 105% | inhibition [5] 2.21% | RAM network inhibition [6] 3.69%

CCOC(=O)N1CCN(C(=O)CCc2nc3sc4c(c3c(=O)[nH]2)CCCC4)CC1
inactive: growth inhibition [1] -13.4% | growth inhibition [2] 2.66% | viability increase [3] -2.68% | viability [4] 104% | inhibition [5] 2.59% | RAM network inhibition [6] 3.99%

CSc1nnc(C2CCCN2)n1C (stereo not given)
inactive: growth inhibition [1] -16.9% | growth inhibition [2] -7.04% | viability increase [3] -0.51% | viability [4] 90.9% | inhibition [5] 2.88% | RAM network inhibition [6] -0.16%

CCn1cc(C(=O)N2CCN(c3ccccn3)CC2)c2cc(OC)c(OC)cc2c1=O
inactive: growth inhibition [1] -18% | growth inhibition [2] -7.93% | viability increase [3] -4.32% | viability [4] 104% | inhibition [5] 0.495% | RAM network inhibition [6] 6.02%

CCOC(=O)C1CCN(C(=O)Cc2c(C(=O)O)[nH]c3ccccc23)CC1
inactive: growth inhibition [1] -13.4% | growth inhibition [2] -1.88% | viability increase [3] -1.36% | viability [4] 90.5% | inhibition [5] 0.02% | RAM network inhibition [6] 3.12%

c1ccc(-n2ncc3c2ncn2c(C4CCCCC4)nnc32)cc1
inactive: growth inhibition [1] -12.6% | growth inhibition [2] -6.54% | viability increase [3] 0.09% | viability [4] 96.1% | inhibition [5] 1.33% | RAM network inhibition [6] 2.45%

— PubChem BioAssay
